Results reported in ChEMBL document CHEMBL1137238, “The synthesis and SAR of 2-amino-pyrrolo[2,3-d]pyrimidines: a new class of Aurora-A kinase inhibitors” (Bioorg Med Chem Lett, 2006).

Legend:
[1] = target: T1, Cyclin-dependent kinase 4 (Homo sapiens, UniProt P11802); experiment: Inhibition of retinoblastoma phosphorylation by CDK4; type: functional
Method in brief: (§1)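 Purified CDK4 incubated with compounds and retinoblastoma protein substrate in 100 mM Hepes pH 7.5, 75 mM NaCl, 2 mM DTT, 10 mM MgCl2, 30 μM ATP. Stopped after 35 min. Rb phosphorylation at Ser795 measured colorimetrically with a phospho-specific antibody.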

[2] = target: Vascular endothelial growth factor receptor (Homo sapiens, UniProt P17948+P35916+P35968); experiment: Inhibition of VEGFR; type: protein assay
Insulin receptor = Insulin receptor (Homo sapiens, UniProt P06213); experiment: Inhibition of IRK
Insulin receptor, sequence (P06213 28-758 limits assumed): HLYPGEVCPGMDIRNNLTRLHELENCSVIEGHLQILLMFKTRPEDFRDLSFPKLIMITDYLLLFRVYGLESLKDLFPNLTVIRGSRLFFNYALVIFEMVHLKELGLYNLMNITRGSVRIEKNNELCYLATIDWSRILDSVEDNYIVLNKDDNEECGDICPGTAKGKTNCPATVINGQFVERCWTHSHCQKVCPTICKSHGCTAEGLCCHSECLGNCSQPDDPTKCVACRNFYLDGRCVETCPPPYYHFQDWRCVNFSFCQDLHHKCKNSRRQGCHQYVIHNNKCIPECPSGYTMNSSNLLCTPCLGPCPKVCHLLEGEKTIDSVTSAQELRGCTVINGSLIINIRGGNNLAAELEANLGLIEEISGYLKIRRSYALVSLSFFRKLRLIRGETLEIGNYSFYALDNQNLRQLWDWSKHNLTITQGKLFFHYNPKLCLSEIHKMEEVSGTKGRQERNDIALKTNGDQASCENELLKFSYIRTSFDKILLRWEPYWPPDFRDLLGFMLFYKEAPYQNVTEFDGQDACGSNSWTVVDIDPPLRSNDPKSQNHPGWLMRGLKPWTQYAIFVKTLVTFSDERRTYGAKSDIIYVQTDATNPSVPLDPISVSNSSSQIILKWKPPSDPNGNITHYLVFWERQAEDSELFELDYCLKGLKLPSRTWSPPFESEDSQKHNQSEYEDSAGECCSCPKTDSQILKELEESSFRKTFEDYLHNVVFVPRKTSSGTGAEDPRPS
Insulin receptor, sequence (P06213 763-1382 limits assumed): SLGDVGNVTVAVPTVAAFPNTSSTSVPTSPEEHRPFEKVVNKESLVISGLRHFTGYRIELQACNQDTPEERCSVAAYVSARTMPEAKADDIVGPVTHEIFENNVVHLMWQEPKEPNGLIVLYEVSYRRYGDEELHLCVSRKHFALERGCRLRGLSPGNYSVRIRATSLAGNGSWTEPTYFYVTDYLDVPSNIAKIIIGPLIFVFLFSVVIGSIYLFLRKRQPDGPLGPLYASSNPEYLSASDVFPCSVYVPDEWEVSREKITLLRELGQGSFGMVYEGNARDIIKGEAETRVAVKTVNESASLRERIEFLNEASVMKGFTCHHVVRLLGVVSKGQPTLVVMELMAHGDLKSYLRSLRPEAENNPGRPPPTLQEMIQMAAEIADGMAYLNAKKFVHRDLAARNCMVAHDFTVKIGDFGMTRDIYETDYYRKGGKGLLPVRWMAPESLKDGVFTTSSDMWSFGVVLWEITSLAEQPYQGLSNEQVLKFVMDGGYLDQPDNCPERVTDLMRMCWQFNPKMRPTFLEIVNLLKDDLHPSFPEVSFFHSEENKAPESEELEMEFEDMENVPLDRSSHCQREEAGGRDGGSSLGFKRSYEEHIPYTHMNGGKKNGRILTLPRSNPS

[3] = target: BDNF/NT-3 growth factors receptor (Homo sapiens, UniProt Q16620); experiment: Inhibition of TrkB
BDNF/NT-3 growth factors receptor, sequence (Q16620 whole entry): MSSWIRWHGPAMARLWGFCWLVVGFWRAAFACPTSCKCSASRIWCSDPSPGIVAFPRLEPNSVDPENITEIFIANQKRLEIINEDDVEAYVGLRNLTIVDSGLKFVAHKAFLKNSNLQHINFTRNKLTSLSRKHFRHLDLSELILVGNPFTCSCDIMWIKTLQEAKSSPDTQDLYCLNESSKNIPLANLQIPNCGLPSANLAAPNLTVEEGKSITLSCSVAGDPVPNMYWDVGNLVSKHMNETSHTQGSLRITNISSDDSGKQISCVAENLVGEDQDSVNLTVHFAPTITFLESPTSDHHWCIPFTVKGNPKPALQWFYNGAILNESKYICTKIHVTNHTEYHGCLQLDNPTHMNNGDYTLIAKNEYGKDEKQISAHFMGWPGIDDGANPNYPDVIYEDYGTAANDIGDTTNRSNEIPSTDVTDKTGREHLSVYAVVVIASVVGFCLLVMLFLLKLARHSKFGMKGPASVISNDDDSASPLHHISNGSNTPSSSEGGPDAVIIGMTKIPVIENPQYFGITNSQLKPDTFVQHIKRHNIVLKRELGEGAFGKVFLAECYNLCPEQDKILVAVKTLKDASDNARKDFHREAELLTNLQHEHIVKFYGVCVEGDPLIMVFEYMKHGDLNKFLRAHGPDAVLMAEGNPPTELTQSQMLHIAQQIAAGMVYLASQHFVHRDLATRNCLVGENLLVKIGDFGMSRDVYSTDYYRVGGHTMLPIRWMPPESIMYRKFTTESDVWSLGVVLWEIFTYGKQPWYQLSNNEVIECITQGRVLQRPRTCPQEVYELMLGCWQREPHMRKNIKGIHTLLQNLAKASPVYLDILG

[4] = target: T1, Cyclin-dependent kinase 4; experiment: Inhibition of CDK4; method in brief: as §1
[5] = target: Cyclin-dependent kinase 7 (Homo sapiens, UniProt P50613); experiment: Inhibition of CDK7
Cyclin-dependent kinase 7, sequence (P50613 whole entry): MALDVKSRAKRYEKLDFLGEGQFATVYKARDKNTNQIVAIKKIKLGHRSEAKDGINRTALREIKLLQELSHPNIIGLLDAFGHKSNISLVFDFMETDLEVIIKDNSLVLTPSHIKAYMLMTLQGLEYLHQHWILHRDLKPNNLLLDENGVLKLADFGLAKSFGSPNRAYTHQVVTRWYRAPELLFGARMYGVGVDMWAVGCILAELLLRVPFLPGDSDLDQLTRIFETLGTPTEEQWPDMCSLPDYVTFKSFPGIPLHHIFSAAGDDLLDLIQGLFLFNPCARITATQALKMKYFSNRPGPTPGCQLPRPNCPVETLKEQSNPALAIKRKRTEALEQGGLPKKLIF

[6] = target: Cyclin-dependent kinase 1 (Homo sapiens, UniProt P06493); experiment: Inhibition of CDK1
Cyclin-dependent kinase 1, sequence (P06493 whole entry): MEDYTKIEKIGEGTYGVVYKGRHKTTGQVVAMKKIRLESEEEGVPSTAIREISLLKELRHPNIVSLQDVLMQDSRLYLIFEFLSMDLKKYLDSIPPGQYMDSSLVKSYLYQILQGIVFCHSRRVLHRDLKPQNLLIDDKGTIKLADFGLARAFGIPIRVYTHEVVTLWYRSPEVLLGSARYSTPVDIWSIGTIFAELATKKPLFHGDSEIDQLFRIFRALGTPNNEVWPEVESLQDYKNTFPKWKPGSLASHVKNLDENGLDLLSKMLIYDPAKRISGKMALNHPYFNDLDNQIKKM

[7] = target: Platelet-derived growth factor receptor (Homo sapiens, UniProt P09619+P16234); experiment: Inhibition of PDGFR; type: protein-complex assay
[8] = target: Aurora kinase A (Mus musculus) (UniProt P97477); experiment: Inhibition of Aurora-A
Aurora kinase A (Mus musculus), sequence (P97477 whole entry, looked up): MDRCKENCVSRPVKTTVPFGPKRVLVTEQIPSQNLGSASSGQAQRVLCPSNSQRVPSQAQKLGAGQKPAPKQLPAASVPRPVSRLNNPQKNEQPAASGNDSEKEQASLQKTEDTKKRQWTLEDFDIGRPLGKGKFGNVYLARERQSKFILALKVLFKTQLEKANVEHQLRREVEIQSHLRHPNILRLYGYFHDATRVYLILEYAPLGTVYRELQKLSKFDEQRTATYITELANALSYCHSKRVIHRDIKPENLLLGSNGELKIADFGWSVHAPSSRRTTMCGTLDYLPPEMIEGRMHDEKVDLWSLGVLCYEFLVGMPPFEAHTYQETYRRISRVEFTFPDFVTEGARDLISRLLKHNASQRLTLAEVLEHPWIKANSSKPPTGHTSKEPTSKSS

[9] = target: Proto-oncogene tyrosine-protein kinase Src (Homo sapiens, UniProt P12931); experiment: Inhibition of c-src
Proto-oncogene tyrosine-protein kinase Src, sequence (P12931 2-536 limits assumed): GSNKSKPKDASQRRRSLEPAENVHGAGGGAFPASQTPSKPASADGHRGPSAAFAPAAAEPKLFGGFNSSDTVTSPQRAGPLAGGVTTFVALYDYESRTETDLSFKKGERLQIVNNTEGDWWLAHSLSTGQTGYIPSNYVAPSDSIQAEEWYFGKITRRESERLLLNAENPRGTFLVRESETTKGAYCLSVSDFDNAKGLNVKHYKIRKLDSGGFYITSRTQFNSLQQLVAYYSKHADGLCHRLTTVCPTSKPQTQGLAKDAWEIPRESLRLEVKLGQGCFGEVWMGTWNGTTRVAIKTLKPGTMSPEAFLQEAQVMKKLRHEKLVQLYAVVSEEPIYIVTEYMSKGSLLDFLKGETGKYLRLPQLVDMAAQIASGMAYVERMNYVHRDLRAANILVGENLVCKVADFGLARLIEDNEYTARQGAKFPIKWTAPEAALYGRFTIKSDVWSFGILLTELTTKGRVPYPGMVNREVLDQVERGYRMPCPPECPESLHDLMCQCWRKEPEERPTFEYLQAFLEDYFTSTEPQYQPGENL

T1 sequence (P11802 whole entry): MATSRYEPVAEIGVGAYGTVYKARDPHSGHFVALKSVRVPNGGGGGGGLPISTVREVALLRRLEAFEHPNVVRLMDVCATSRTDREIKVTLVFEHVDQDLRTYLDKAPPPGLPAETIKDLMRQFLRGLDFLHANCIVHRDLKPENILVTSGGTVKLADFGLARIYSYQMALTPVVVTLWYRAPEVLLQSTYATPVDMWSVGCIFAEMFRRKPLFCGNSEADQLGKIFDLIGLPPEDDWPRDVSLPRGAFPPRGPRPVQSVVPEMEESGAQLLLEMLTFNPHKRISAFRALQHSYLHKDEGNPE

Row | SMILES | IC50 [1] [µM] | also measured
1 | CN1CCN(c2ccc(Nc3ncc4ccn(-c5cccnc5)c4n3)cc2)CC1 | 1.4 | 
2 | CN1CCN(c2ccc(Nc3ncc4ccn(C5CCCCC5)c4n3)cc2)CC1 | 0.031 | IC50 [2]: 0.1 µM; IC50 (Insulin receptor): 1 µM; IC50 [3]: 0.16 µM; IC50 [4]: 0.031 µM; IC50 [5]: 1.5 µM; IC50 [6]: 1.6 µM; IC50 [7]: 0.29 µM; IC50 [8]: 0.047 µM; IC50 [9]: 0.71 µM
3 | CN1CCN(c2ccc(Nc3ncc4ccn(C5CC6CCC5C6)c4n3)cc2)CC1 (centres undefined) | 0.029 | 
4 | COCCN1CCN(c2ccc(Nc3ncc4ccn(C5CCCCC5)c4n3)cc2)CC1 | 0.11 | 
5 | O=C(O)Cc1cccc(Nc2ncc3ccn(C4CCCCC4)c3n2)c1 | 0.35 | 
6 | O=S1(=O)CCN(c2ccc(Nc3ncc4ccn(C5CCCCC5)c4n3)cc2)CC1 | 1 | 
7 | COc1cccc(-n2ccc3cnc(Nc4ccc(N5CCN(C)CC5)cc4)nc32)c1 | 0.34 | 
8 | c1cc(N2CCOCC2)ccc1Nc1ncc2ccn(C3CCCCC3)c2n1 | 0.6 | 
9 | CN1CCN(c2ccc(Nc3ncc4ccn(-c5cccc(S(C)(=O)=O)c5)c4n3)cc2)CC1 | 2 | 
10 | CN1CCN(c2ccc(Nc3ncc4ccn(C5Cc6ccccc6C5)c4n3)cc2)CC1 | 2.1 | 
